Bioassay records deposited in PubChem BioAssay by several laboratories.
Cav3 T inh: human Cav3.2 channel inhibition, primary screen; O95180; Cav3.2-expressing cells, Fluo-4 calcium fluorescence FDSS; active compounds read low; B-score at 10 µM; 100,000 compounds, 4% hits; AID 449739;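 active = single-dose well whose peak fluorescence ratio is a statistical outlier from its plate by either plate-standardised score or position-corrected B-score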
Rev-RRE block: HIV Rev-RRE protein-RNA interaction inhibition | P05866 | Rev peptide-RRE RNA binding, FRET | inhibition, % at 8 µM | 97,000 compounds, 0.79% hits | AID 704;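 active = inhibition above the screen-wide mean plus 3 SD, cut at about 35% in these data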;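 note: 0% = median DMSO wells and 100% = median Neomycin B control wells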
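System: Cy5-labelled duplex RRE RNA binding fluorescein-labelled HIV Rev peptide; Signal: fluorescein-to-Cy5 FRET, 480 nm excitation; Also added: labelled Rev peptide; Compound: one concentration, 8 µM nominal; Buffer or medium: HEPES pH 7.5 salt buffer with EDTA; Read-out: % inhibition of FRET ratio versus controls; Schedule: 5 min preincubation and 15 min binding, 25 °C.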
EphB4 ephrin blk: antagonists of human EphB4-ephrin-B2 interaction | 97,000 compounds, 0.15% hits | P54760 | inhibition, % at 7 µM | AID 720 | EphB4 LBD / TNYL-RAW-Alexa532 peptide, fluorescence polarization;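 active = inhibition above the screen-wide mean inhibition plus 3 SD, cut at about 15% in these data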;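 note: 0% = DMSO wells and 100% = excess unlabeled TNYL-RAW peptide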
Target sequence (P54760 whole entry, looked up, the tested form may be a part): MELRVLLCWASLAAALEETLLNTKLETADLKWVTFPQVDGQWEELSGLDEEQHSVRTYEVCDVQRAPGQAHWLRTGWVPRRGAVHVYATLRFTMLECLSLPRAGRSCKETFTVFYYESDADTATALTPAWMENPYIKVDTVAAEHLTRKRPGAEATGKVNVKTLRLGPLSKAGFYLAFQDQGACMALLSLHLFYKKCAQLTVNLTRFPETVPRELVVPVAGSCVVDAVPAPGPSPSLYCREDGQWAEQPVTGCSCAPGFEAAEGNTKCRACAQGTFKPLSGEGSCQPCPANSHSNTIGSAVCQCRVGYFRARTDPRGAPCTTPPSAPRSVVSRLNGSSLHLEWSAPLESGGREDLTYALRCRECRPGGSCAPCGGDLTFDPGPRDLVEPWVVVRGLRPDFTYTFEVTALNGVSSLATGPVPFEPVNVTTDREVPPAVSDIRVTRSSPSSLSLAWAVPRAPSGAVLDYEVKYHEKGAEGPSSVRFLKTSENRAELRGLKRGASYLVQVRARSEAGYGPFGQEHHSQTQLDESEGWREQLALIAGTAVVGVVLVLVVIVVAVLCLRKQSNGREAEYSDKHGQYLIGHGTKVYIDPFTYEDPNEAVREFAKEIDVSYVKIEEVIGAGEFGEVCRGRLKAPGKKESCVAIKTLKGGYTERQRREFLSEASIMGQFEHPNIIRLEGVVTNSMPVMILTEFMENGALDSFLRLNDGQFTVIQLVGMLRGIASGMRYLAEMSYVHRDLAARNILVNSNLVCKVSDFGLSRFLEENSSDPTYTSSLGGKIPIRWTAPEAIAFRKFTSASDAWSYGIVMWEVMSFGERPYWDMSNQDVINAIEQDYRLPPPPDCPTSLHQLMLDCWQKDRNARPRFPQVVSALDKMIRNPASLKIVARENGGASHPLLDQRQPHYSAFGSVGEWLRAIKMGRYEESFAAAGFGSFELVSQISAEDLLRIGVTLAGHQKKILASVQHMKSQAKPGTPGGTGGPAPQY
DAT uptake mod: human DAT dopamine uptake with cocaine, either direction | Q01959 | LLC-PK1 hDAT cells, [14C]-dopamine uptake with cocaine IC80; actives deviate in either direction | B-score at 10 µM | 110,000 compounds, 1.3% hits;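 active = Z score or B-score, a plate-position-corrected score, falls beyond the plate's 99.7% confidence bounds, in either direction; inactive = both scores lie inside the 99.7% bounds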;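 note: scored against the spread of the other compound wells on the same plate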
An asterisk follows results filed as active. Most compounds without a hit are left out; they make up all but 5.4% or so of the library.

How did O=C(Oc1cc(-c2ccccc2)no1)c1ccc(F)cc1 do in these assays?
Cav3 T inh: -0.013; Rev-RRE block: 13; EphB4 ephrin blk: -4; DAT uptake mod: -0.44

What do the screens show for `COc1ccc(N2CCN(c3oc(COc4ccc(Cl)cc4)nc3C#N)CC2)cc1`?
Cav3 T inh: -6.1*; Rev-RRE block: 1; EphB4 ephrin blk: -2; DAT uptake mod: -0.3

What do the screens show for `O=C1CN(C(=O)c2cc(Br)c(Br)s2)c2ccccc2N1`?
Cav3 T inh: -5.6*; Rev-RRE block: 6; EphB4 ephrin blk: -2; DAT uptake mod: -0.54

What do the screens show for `CC(C)NC(=O)CSc1nnc(C2CC2)n1-c1ccccc1`?
Cav3 T inh: 0.84; Rev-RRE block: 4; EphB4 ephrin blk: 0; DAT uptake mod: 0.15

Results for CCOc1ccc(NC(=O)CN(C)c2nnnn2-c2ccccc2)cc1OCC ?
Cav3 T inh: 0.46; Rev-RRE block: 0; EphB4 ephrin blk: -8; DAT uptake mod: -0.025

How did CN(C)S(=O)(=O)N1CCN(C(=O)c2cccs2)CC1 do in these assays?
Rev-RRE block: 5; EphB4 ephrin blk: 0; DAT uptake mod: -0.1

Results for CCCNC(=O)NCCc1c(C)[nH]c2ccccc12 ?
Cav3 T inh: -0.29; Rev-RRE block: 1; EphB4 ephrin blk: -3; DAT uptake mod: -0.16

Results for CCCOC(=O)c1ccc(NS(=O)(=O)c2cccs2)cc1 ?
Cav3 T inh: -5*; Rev-RRE block: -1; EphB4 ephrin blk: -5; DAT uptake mod: -0.75

How did Cc1oc(-c2ccc(Cl)cc2)nc1CN1CCC(C(=O)NCCCN2CCOCC2)CC1 do in these assays?
Cav3 T inh: 0.74; Rev-RRE block: 4; EphB4 ephrin blk: 8; DAT uptake mod: 0.21

How did CCCOc1ccc(-c2nnn(CC(=O)c3c[nH]c4ccccc34)n2)cc1 do in these assays?
Cav3 T inh: -0.059; Rev-RRE block: 19; EphB4 ephrin blk: -3; DAT uptake mod: 0.14

What do the screens show for `Cc1csc(SCC(=O)c2cc(C)n(Cc3cccs3)c2C)n1`?
Cav3 T inh: -4*; Rev-RRE block: 9; EphB4 ephrin blk: -5; DAT uptake mod: -0.026

What do the screens show for `Cc1ccc(-c2cccc(OC(=O)c3ccccc3F)c2)cc1`?
Rev-RRE block: 7; EphB4 ephrin blk: 0

What do the screens show for `COc1cc(/C=N\NC(=O)c2sc(N)nc2C)cc(OC)c1OC`?
Cav3 T inh: 1.9; Rev-RRE block: -2; EphB4 ephrin blk: -14; DAT uptake mod: -0.15

How did CC(=O)Nc1cccc(NC(=O)CSc2nnc(Cc3cccn3C)n2-c2ccc(F)cc2)c1 do in these assays?
Cav3 T inh: -0.97; Rev-RRE block: 0; EphB4 ephrin blk: -7; DAT uptake mod: 0.013

Results for Cc1ccccc1Cn1c(Cc2ccccc2)nc2ccccc21 ?
Cav3 T inh: -5.5*; Rev-RRE block: 14; EphB4 ephrin blk: -3; DAT uptake mod: 1.9

What do the screens show for `CCOC(=O)/C=c1\s/c(=C\c2c(OCC)ccc3ccccc23)c(=O)n1CC(=O)NCC1CCCO1` (stereo unspecified)?
Cav3 T inh: -6.4*; Rev-RRE block: 13; EphB4 ephrin blk: 4; DAT uptake mod: 0.98

Results for N#Cc1ccc(C(=O)NCC(c2ccco2)N2CCCC2)cc1 (stereo unspecified) ?
Cav3 T inh: 0.73; Rev-RRE block: 6; EphB4 ephrin blk: 5; DAT uptake mod: -0.61

Results for O=C(Cn1c(=O)n(Cc2ccc3c(c2)OCO3)c(=O)c2ccccc21)N1CCCc2ccccc21 ?
Cav3 T inh: -7.1*; Rev-RRE block: 11; EphB4 ephrin blk: -3; DAT uptake mod: -0.015

What do the screens show for `Cc1cc(C)c2cc(CN(Cc3ccco3)C(=O)NCc3ccccc3)c(=O)[nH]c2c1`?
Cav3 T inh: -7.1*; DAT uptake mod: 1.2

Results for Cc1cccc(N2C(=O)CC(N(C(=O)c3ccco3)c3cccc(C)c3)C2=O)c1 (stereo unspecified) ?
Cav3 T inh: 0.19; Rev-RRE block: 1; EphB4 ephrin blk: -6; DAT uptake mod: -0.75

What do the screens show for `COc1cc(C2C(C(=O)c3ccco3)=C(O)C(=O)N2Cc2cccnc2)cc(OC)c1OC` (stereo unspecified)?
Cav3 T inh: 0.48; Rev-RRE block: 4; EphB4 ephrin blk: -5; DAT uptake mod: -0.28

How did COCc1nnc(NC(=O)CSc2ccccc2)s1 do in these assays?
Cav3 T inh: -0.23; Rev-RRE block: 5; EphB4 ephrin blk: 0; DAT uptake mod: -2.6*

What do the screens show for `CCCN(CCC)C(=O)CC(c1ccccc1)c1cc(C)ccc1O` (stereo unspecified)?
Cav3 T inh: -5.9*; Rev-RRE block: 10; EphB4 ephrin blk: -3; DAT uptake mod: 2.5*
